Test results: ChEMBL document CHEMBL4689842, “EUbOPEN Chemogenomics Library wave 1” (2021)

Test system: U2OS
Assay: Multiplex assay against U2OS
Assay type: toxicity, cell-based
Details: human
Summary of the method: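 Live cells were stained at seeding with Hoechst33342, BioTracker Green Microtubule Cytoskeleton Dye, MitoTracker Red and Annexin V Alexa Fluor 680. Following compound addition, they were imaged on a CQ1 microscope at 37°C and 5% CO2 and gated by CellPathfinder machine learning into Hoechst high-intensity objects or normal cells, with normal cells split into healthy, pyknosed or fragmented nuclei and pyknosed cells into mitotic or apoptotic. Tubulin, mitochondrial-mass and membrane-permeability phenotypes are per cents of healthy-nucleus cells.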

[1] = 12 h, 1 µM, compound concentration 1 uM, replicate 1
[2] = 12 h, 1 µM, compound concentration 1 uM, replicate 2
[3] = 12 h, 10 µM, compound concentration 10 uM, replicate 1
[4] = 12 h, 10 µM, compound concentration 10 uM, replicate 2
[5] = 24 h, 1 µM, compound concentration 1 uM, replicate 1
[6] = 24 h, 1 µM, compound concentration 1 uM, replicate 2
[7] = 24 h, 10 µM, compound concentration 10 uM, replicate 1
[8] = 24 h, 10 µM, compound concentration 10 uM, replicate 2
[9] = 48 h, 1 µM, compound concentration 1 uM, replicate 1
[10] = 48 h, 1 µM, compound concentration 1 uM, replicate 2
[11] = 48 h, 10 µM, compound concentration 10 uM, replicate 1
[12] = 48 h, 10 µM, compound concentration 10 uM, replicate 2

CC(C)(C)NC[C@H](O)COc1nsnc1N1CCOCC1 [TIMOLOL]
Population Apoptotic (%) [1]: 77% | Population Fragmented Nuclei (%) [1]: 12% | Population Healthy Nuclei (%) [1]: 80% | Population Hoechst High Intensity Objects (%) [1]: 7% | Population Membrane Permeable-Phenotype (%) [1]: 4% | Population Mitochondria Different-Phenotype (%) [1]: 9% | Population Mitotic Cells (%) [1]: 22% | Population Pyknosed Nuclei (%) [1]: 7% | Population Tubulin-Different-Phenotype (%) [1]: 8% | Population Apoptotic (%) [2]: 100% | Population Fragmented Nuclei (%) [2]: 5% | Population Healthy Nuclei (%) [2]: 88% | Population Hoechst High Intensity Objects (%) [2]: 8% | Population Membrane Permeable-Phenotype (%) [2]: 8% | Population Mitochondria Different-Phenotype (%) [2]: 11% | Population Mitotic Cells (%) [2]: 0% | Population Normal (%) [2]: 92% | Population Pyknosed Nuclei (%) [2]: 5% | Population Tubulin-Different-Phenotype (%) [2]: 18% | Population Apoptotic (%) [3]: 30% | Population Fragmented Nuclei (%) [3]: 8% | Population Healthy Nuclei (%) [3]: 77% | Population Hoechst High Intensity Objects (%) [3]: 6% | Population Membrane Permeable-Phenotype (%) [3]: 6% | Population Mitochondria Different-Phenotype (%) [3]: 8% | Population Mitotic Cells (%) [3]: 69% | Population Normal (%) [3]: 93% | Population Pyknosed Nuclei (%) [3]: 14% | Population Tubulin-Different-Phenotype (%) [3]: 8% | Population Apoptotic (%) [4]: 33% | Population Healthy Nuclei (%) [4]: 79% | Population Hoechst High Intensity Objects (%) [4]: 3% | Population Membrane Permeable-Phenotype (%) [4]: 4% | Population Mitochondria Different-Phenotype (%) [4]: 7% | Population Mitotic Cells (%) [4]: 66% | Population Normal (%) [4]: 96% | Population Pyknosed Nuclei (%) [4]: 11% | Population Tubulin-Different-Phenotype (%) [4]: 4% | Population Apoptotic (%) [5]: 63% | Population Fragmented Nuclei (%) [5]: 10% | Population Healthy Nuclei (%) [5]: 82% | Population Hoechst High Intensity Objects (%) [5]: 4% | Population Mitochondria Different-Phenotype (%) [5]: 7% | Population Mitotic Cells (%) [5]: 36% | Population Normal (%) [5]: 95% | Population Tubulin-Different-Phenotype (%) [5]: 12% | Population Apoptotic (%) [6]: 50% | Population Fragmented Nuclei (%) [6]: 11% | Population Healthy Nuclei (%) [6]: 81% | Population Hoechst High Intensity Objects (%) [6]: 5% | Population Membrane Permeable-Phenotype (%) [6]: 2% | Population Mitochondria Different-Phenotype (%) [6]: 18% | Population Mitotic Cells (%) [6]: 50% | Population Normal (%) [6]: 94% | Population Pyknosed Nuclei (%) [6]: 6% | Population Tubulin-Different-Phenotype (%) [6]: 21% | Population Apoptotic (%) [7]: 20% | Population Fragmented Nuclei (%) [7]: 7% | Population Healthy Nuclei (%) [7]: 85% | Population Hoechst High Intensity Objects (%) [7]: 5% | Population Membrane Permeable-Phenotype (%) [7]: 5% | Population Mitochondria Different-Phenotype (%) [7]: 2% | Population Mitotic Cells (%) [7]: 80% | Population Normal (%) [7]: 94% | Population Pyknosed Nuclei (%) [7]: 6% | Population Tubulin-Different-Phenotype (%) [7]: 5% | Population Apoptotic (%) [8]: 41% | Population Healthy Nuclei (%) [8]: 81% | Population Hoechst High Intensity Objects (%) [8]: 2% | Population Membrane Permeable-Phenotype (%) [8]: 3% | Population Mitochondria Different-Phenotype (%) [8]: 5% | Population Mitotic Cells (%) [8]: 58% | Population Normal (%) [8]: 97% | Population Pyknosed Nuclei (%) [8]: 11% | Population Tubulin-Different-Phenotype (%) [8]: 4% | Population Apoptotic (%) [9]: 23% | Population Membrane Permeable-Phenotype (%) [9]: 1% | Population Mitochondria Different-Phenotype (%) [9]: 12% | Population Mitotic Cells (%) [9]: 76% | Population Tubulin-Different-Phenotype (%) [9]: 5% | Population Apoptotic (%) [10]: 42% | Population Fragmented Nuclei (%) [10]: 5% | Population Healthy Nuclei (%) [10]: 88% | Population Hoechst High Intensity Objects (%) [10]: 1% | Population Membrane Permeable-Phenotype (%) [10]: 13% | Population Mitochondria Different-Phenotype (%) [10]: 17% | Population Mitotic Cells (%) [10]: 57% | Population Normal (%) [10]: 98% | Population Pyknosed Nuclei (%) [10]: 5% | Population Tubulin-Different-Phenotype (%) [10]: 21% | Population Apoptotic (%) [11]: 46% | Population Fragmented Nuclei (%) [11]: 1% | Population Healthy Nuclei (%) [11]: 93% | Population Hoechst High Intensity Objects (%) [11]: 2% | Population Membrane Permeable-Phenotype (%) [11]: 1% | Population Mitochondria Different-Phenotype (%) [11]: 9% | Population Mitotic Cells (%) [11]: 53% | Population Normal (%) [11]: 97% | Population Tubulin-Different-Phenotype (%) [11]: 6% | Population Apoptotic (%) [12]: 27% | Population Fragmented Nuclei (%) [12]: 3% | Population Healthy Nuclei (%) [12]: 91% | Population Hoechst High Intensity Objects (%) [12]: 1% | Population Membrane Permeable-Phenotype (%) [12]: 4% | Population Mitochondria Different-Phenotype (%) [12]: 10% | Population Mitotic Cells (%) [12]: 72% | Population Normal (%) [12]: 98% | Population Pyknosed Nuclei (%) [12]: 4% | Population Tubulin-Different-Phenotype (%) [12]: 13%
